Shown are actives, neighbours in structure and some others; about 1.9% of the full set was active somewhere.
MsrA inh: bovine MsrA inhibition. purified bovine MsrA, absorbance read-out. inhibition, % at 15.5 µM. 360,000 compounds, 0.75% hits; in the data active = inhibition above about 4.5%;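 note: 0% = vehicle wells with enzyme and 100% = reference inhibitor wells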
aDG glyco act: increases alpha dystroglycan glycosylation; Pro5-aDG cells, alpha-DG glycosylation AlphaScreen (IIH6); 0% Pro5, 100% B10-LARGE cell signal; activation, % at 10 µM; 360,000 compounds, 0.22% hits;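 active = activation of at least 8% versus controls, or a plate z-score of at least 8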;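 note: Pro5 are CHO cells carrying HIG-tagged alpha-DG that lacks glycosylation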
Vif inh: blocks HIV Vif function; HEK293T cells, Vif self-association by quenched fluorescence, imaging, 24 h; inhibition, % at 7.49 µM; 340,000 compounds, 0.35% hits; AID 602346; in the data active = inhibition above about 50%, passing the limit was not always enough; inconclusive = no clear call, values can overlap the other calls; inactive = below about 31%
MsrA act: activators of bovine methionine sulfoxide reductase A. purified bovine MsrA, absorbance read-out. activation, % at 10.6 µM. 360,000 compounds, 0.3% hits. AID 602163; in the data active = activation above about 7.5%;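 note: 0% = vehicle and 100% = reference activator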
N-glyco inh: N-linked glycosylation inhibition; D54 ERlucT glycosylation luciferase reporter, 24 h; percent of 100 nM tunicamycin response; AID 588692; reporter increase, % at 12.5 µM; 360,000 compounds, 0.23% hits;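 active = mean luciferase reporter signal, scaled so untreated is 0 and the glycosylation-blocking control 100, at or above a set limit in every replicate; inconclusive = mean reaches the limit but not every replicate does; inactive = mean below the limit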;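 note: luciferase carries N-glycosylation sites so blocking glycosylation raises the light; 0% = median of neutral control wells and 100% = median of 100 nM tunicamycin wells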
UCH37 DUB inh: human UCH37 deubiquitinating enzyme inhibition; 330,000 compounds, 0.33% hits; inhibition, % (no concentration beside the values); Q9Y5K5; purified proteasome/UCH37, Ub-AMC cleavage fluorescence;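 active = mean inhibition over replicate wells above about 20%, limit read from the data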;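 note: 0% = compound-free wells with enzyme and 100% = wells lacking proteasome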
Target sequence (Q9Y5K5 whole entry, looked up): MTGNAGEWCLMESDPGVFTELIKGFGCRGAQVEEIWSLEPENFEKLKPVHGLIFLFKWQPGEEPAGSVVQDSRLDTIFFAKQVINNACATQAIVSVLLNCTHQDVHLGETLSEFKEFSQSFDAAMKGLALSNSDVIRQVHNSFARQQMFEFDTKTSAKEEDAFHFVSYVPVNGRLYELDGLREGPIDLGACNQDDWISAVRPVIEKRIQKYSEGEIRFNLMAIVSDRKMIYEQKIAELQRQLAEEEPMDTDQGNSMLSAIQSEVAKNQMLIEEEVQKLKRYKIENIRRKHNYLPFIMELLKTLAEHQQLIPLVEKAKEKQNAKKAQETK
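Assay system: Proteasome-bound UCH37. Buffer or medium: pH 7.4 Tris-HCl (50 mM) with ovalbumin, ATP-MgCl2, DTT. Incubation: 30 min preincubation with enzyme, 25 min cleavage at room temperature. Measured by: fluorescence, ex 355 nm, em 460 nm. Read-out basis: percent inhibition. Control set: wells without proteasome as full block, compound-free enzyme plus substrate as uninhibited.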
Numbers without * were called inactive; i = inactive; ? = inconclusive; · = not tested or not shown.

SMILES	MsrA inh	aDG glyco act	Vif inh	MsrA act	N-glyco inh	UCH37 DUB inh
Cc1cnc(NC(=O)CN2CCN(c3ccccn3)CC2)s1	0.4	-0.8	114.1*	-8.2	-1.8	4.6
Oc1ccccc1C=NNC(=S)NC1CC2CC1C1C=CCC21 (stereo unspecified)	·	·	·	·	·	-1.0
COc1cc(NC(=O)COc2ccccc2[N+](=O)[O-])ccc1NC(=O)c1cccs1	2.0	0.1	52.8*	-9.5	-4.7	12.2
O=C(NN=Cc1coc2ccccc2c1=O)c1cc(O)cc(O)c1	·	·	·	·	·	-22.5
CCOC(=O)Cc1cc(=O)[nH]c(N=C(N)Nc2ccc(C)c(C)c2)n1	·	·	·	·	·	12.8
Cc1cc(C)nc(Nc2ccc(C(=O)O)cc2)n1	0.8	-0.2	58.5*	-2.9	-4.8	0.2
Cc1cc(C(F)(F)F)n2nc(-c3cnn(C)c3C(F)(F)F)cc2n1	0.7	-0.1	67.6*	7.7*	3.0	-5.2
CC(Cc1ccccc1)=NNC(=O)CNC(=O)COc1cccc(C)c1	·	·	·	·	·	2.6
COCCNCC(=O)Nc1nc(C)cs1	0.3	0.1	59.2*	-1.1	-0.5	6.4
CC(=NOCC(=O)OCC(=O)NCc1ccccc1)c1ccc2c(c1)OCO2	·	·	·	·	·	1.8
O=C(NN=Cc1ccc(N2CCOCC2)o1)c1cccc(C(F)(F)F)c1	·	·	·	·	·	10.2
Nc1nc(Nc2ccccc2)sc1C(=O)c1ccccc1	0.3	-0.1	-17.2	-3.0	28.5*	·
N#Cc1cccc(C(=O)Nc2ccc(S(=O)(=O)Nc3nccs3)cc2)c1	0.0	-0.2	65.9*	-8.4	2.4	4.1
Cc1c(NC(=O)C(C)OC(=O)/C=C/c2ccccc2)c(=O)n(-c2ccccc2)n1C (stereo unspecified)	-0.1	0.3	4.6	-2.2	-1.1	5.6
O=C1OCCN1C(=O)[C@H]1[C@H](c2ccc([N+](=O)[O-])cc2)C(c2ccc(F)cc2)=NN1c1ccc(Br)cc1	4.7*	-0.1	-0.1	-11.9	3.7	3.7
O=C(NCc1cccnc1)c1cccc(Cl)c1	0.2	0.2	·	-5.1	2.3	2.7
COC(=O)c1ccc(COc2ccc3c(C)c(C)c(=O)oc3c2C)o1	·	·	2.6	·	·	-6.2
Cc1ccc(NC2=CC(=NS(=O)(=O)c3cccs3)c3ccccc3C2=O)cc1C	·	·	·	·	·	3.7
CC(=O)Nc1cc2c(cc1[N+](=O)[O-])OCCO2	4.6*	-0.3	18.6	-0.1	0.0	-0.4
CC1(c2nnc(Cc3ccccc3)o2)CC(c2ccc(Cl)cc2)=NO1 (stereo unspecified)	0.6	0.0	-3.7	-8.6	0.1	28.0*
Cc1ccc(S(=O)(=O)N2CCN(CC(=O)NN=C/C(Cl)=C/c3ccccc3)CC2)cc1	·	·	·	·	·	3.4
Cc1ccc(S(=O)(=O)N(C)C[C@@H]2Oc3ccc(NC(=O)CCC(F)(F)F)cc3CC(=O)N([C@@H](C)CO)C[C@@H]2C)cc1	-1.0	-0.2	·	-1.3	33.3*	4.8
O=[N+]([O-])c1cc([N+](=O)[O-])c(Oc2cccc(Cl)c2Cl)cc1NN1CCCCC1	0.3	-0.2	-4.9	-2.3	-7.1	6.4
Cc1ccc(NC(C)C(=O)N/N=C/c2ccc([N+](=O)[O-])s2)cc1 (stereo unspecified)	1.9	5.4	-26.5	2.2	2.2	·
Cc1ccnc(NC(=O)C(Cc2ccccc2)NC(=O)c2ccccc2)c1 (stereo unspecified)	1.1	-0.3	-3.0	-3.6	25.5*	6.1
SMILES	MsrA inh	aDG glyco act	Vif inh	MsrA act	N-glyco inh	UCH37 DUB inh
O=C(CC(c1ccccc1)c1ccccc1)Nc1ccc(Cl)cn1	0.8	-0.1	8.1	-0.4	4.7	33.9*
Cc1cc(C)c2c(N)c3cccc(C)c3nc2n1	1.4	-0.1	·	-3.5	103.5*	i
Oc1ccc(N=Cc2ccc(-c3cccs3)s2)cc1	5.2*	0.2	7.6	-9.0	5.9	-264.6
COc1ccc(-c2nc(CS(=O)(=O)CC(=O)NCCc3ccccc3)c(C)o2)cc1	-0.6	0.3	56.4*	-3.0	2.1	-2.7
COc1ccc(CC(=O)NN=C(C)CC(=O)Nc2ccc(N(C)C)cc2)cc1OC	·	·	·	·	·	2.7
CCOc1ccc(C(Nc2ccc(C)cc2)P2(=O)OCCC(C)O2)cc1 (stereo unspecified)	-1.0	-0.2	3.1	-1.4	2.2	29.8*
COc1ccc(S(=O)(=O)N2CCN(C(=O)c3cnc(C)cn3)CC2)cc1	-0.2	-0.2	·	0.2	0.6	33.5*
Cc1ccc(-c2nc(NCCN(C)C)c3ccccc3n2)cc1	0.2	-0.1	-2.7	-7.8	?	-3.2
COc1cc2nc(CC(C)C)n(NC(=O)c3ccccc3Br)c(=O)c2cc1OC	-1.1	0.1	2.8	-1.7	-0.4	2.5
CNc1oc(-c2cccs2)nc1C#N	3.8	0.4	-2.9	-19.1	-1.3	i
CCC(C)NC(=O)Cn1c(=O)n(-c2ccccc2)c(=O)c2ccc(C(=O)NCc3ccco3)cc21 (stereo unspecified)	2.9	0.0	60.7*	-1.1	1.7	-0.7
COc1cc2nc(NC(=O)c3ccccc3)sc(=O)c2cc1OC	-0.1	-0.1	0.0	-12.7	41.4*	-1.0
O=C(O)CSc1nc2ccccc2s1	-1.0	-0.1	-4.2	-2.7	-0.1	-0.7
C#CCOCCOCCOCCNc1nc(N2CCN(C(=O)CCCCCCCCCCNC(=O)Cn3cc(CCCCCN)nn3)CC2)nc(N2CCN(C(=O)CCCCCCCCCCNC(=O)[C@H](CO)n3cc(CCCCCN)nn3)CC2)n1	·	-0.1	53.5*	1.1	1.5	1.9
COc1ccccc1NC1=C(Cl)C(=O)OC1OC(=O)c1ccco1 (stereo unspecified)	2.3	0.2	-0.5	-0.7	-2.4	2.5
CC(=NNS(C)(=O)=O)c1ccc2ccccc2c1	·	·	·	·	·	1.8
O=C(Cn1cnc([N+](=O)[O-])c1)Nc1ccc(Cl)cc1Cl	1.6	0.3	64.4*	-6.4	2.2	·
CCOC(=O)Cc1cc(=O)[nH]c(N=C(N)Nc2ccc(OC)cc2)n1	·	·	·	·	·	1.3
COc1cc(C=NNC(=O)c2ccc(CSc3nncn3C)cc2)cc(OC)c1O	·	·	·	·	·	7.9
Cc1nn(-c2ccccc2)c(C)c1C=NNC(=O)c1cnccn1	·	·	·	·	·	7.7
COC(=O)c1cccc(NC(=S)NCCC2=CCCCC2)c1	0.1	0.3	55.1*	-8.0	-1.5	-2.2
Oc1cccc(Nc2c3ccccc3nc3ccccc23)c1	0.1	0.6	-2.3	-1.3	62.2*	·
CCCCCNc1nc(N2CCCC2)c2c(c1C#N)CCN(C)C2	0.9	0.3	5.4	-1.1	4.7	-12.8
COc1cccc(C=Nn2c(COc3ccccc3)n[nH]c2=S)c1O	·	·	·	·	·	6.1
CN(C)c1ccc(/C=C2\Oc3ccc(C#Cc4cccc(N)c4)cc3C2=O)cc1	·	0.3	62.6*	-2.9	-3.8	-10.0
CCN1CCN(C2=CC3=CC(=C(C#N)C#N)CCC3CC2)CC1 (stereo unspecified)	·	-0.9	·	0.3	-1.2	32.3*
Nc1ccccc1SC(CC(=O)c1ccccc1)c1cccc([N+](=O)[O-])c1 (stereo unspecified)	0.9	0.0	16.3	8.1*	6.1	·
Cc1cc(=O)oc2c(C(=O)/C=C/c3ccccc3)c(O)ccc12	-1.0	-0.4	2.6	-3.9	0.4	-7.7

Source: PubChem BioAssay
